The values that follow come from ChEMBL document CHEMBL1131107 (J Med Chem, 1998).

Structures are written as SMILES.

Experiment [1] deals with T1, Protein farnesyltransferase (Rattus norvegicus, UniProt Q02293+Q04631). Briefly: Inhibition of Farnesyltransferase from rat brain.
Experiment [2] concerns NIH3T3. Briefly: Inhibition of Ras processing in Hras-transformed NIH3T3 cells at 15 uM.
Experiment [3] deals with NIH3T3. Kind of experiment: Inhibition of Ras processing in Hras-transformed NIH3T3 cells.
In the next experiment the test system is NIH3T3 (Mus musculus). Briefly: Inhibition of Ras processing in Hras transformed NIH3T3 cells.
Experiment [4] concerns the target T1, Protein farnesyltransferase. Kind of experiment: Inhibition of FTase in competitive manner with respect to FPP (farnesyl diphosphate) at 6.0 uM FPP and 0.36 uM Ras peptide. The class given is protein-complex assay. The gist of the method:
(§1)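 FTase IC50 (nM) measured at varied substrate levels to test competition: FPP 0.6 or 6.0 μM and Ras C-terminal peptide 0.36 or 3.6 μM. Competition with FPP was judged from the shift in IC50 as FPP and peptide concentrations changed.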

Experiment [5] has the same target. Kind of experiment: Inhibition of Farnesyltransferase in competitive manner with respect to FPP (farnesyl diphosphate) at 0.6 uM FPP and 0.36 uM Ras peptide. Type of experiment: protein-complex assay. Put shortly:
as §1

The target is the same in experiment [6]. Briefly: Inhibition of Farnesyltransferase in competitive manner with respect to FPP (farnesyl diphosphate) at 0.6 uM FPP and 3.6 uM Ras peptide. Type of experiment: protein-complex assay. Put shortly:
as §1

With `CC(C(C/C=C/c1nc2ccccc2o1)c1ccc(Cl)cc1)N(Cc1ccc2ccccc2c1)C(=O)CC(CC(=O)O)C(=O)O` (centres undefined), in experiment [1], the IC50 is 0.028 µM. That is a double-digit nanomolar value. Compound `C[C@@H]([C@H](C/C=C/c1nc2ccccc2o1)c1ccc2c(c1)OCO2)N(Cc1ccc2ccccc2c1)C(=O)[C@H]1OC(C(=O)[O-])(C(=O)[O-])O[C@@H]1C(=O)[O-].[Na+].[Na+].[Na+]` showed a half-inhibitory concentration (IC50) in experiment [1] of 0.0072 µM. Besides, the Inhibition in the experiment with NIH3T3 [2] is given as 42%. Regarding `CC(C(C/C=C/c1ccc2ccccc2c1)c1ccc(Cl)cc1)N(Cc1ccc2ccccc2c1)C(=O)CC(CC(=O)O)C(=O)O` (centres undefined), inhibition in experiment [1] was half-maximal at 0.051 µM (IC50). `C[C@@H]([C@H](C/C=C/c1nc2ccccc2o1)c1ccc2c(c1)OCO2)N(Cc1ccc2ccccc2c1)C(=O)[C@@H]1OC(C(=O)O)(C(=O)O)O[C@H]1C(=O)O`: the 50% inhibitory concentration (IC50) in experiment [1] turned out to be 0.0039 µM; with NIH3T3 [3] it was 1.2 µM. For `CC(C(Cc1ccc(Cl)cc1)c1ccc(Cl)cc1)N(C)C(=O)CC(CC(=O)O)C(=O)O` (centres undefined), the IC50 in experiment [1] was above 10 µM. With `C[C@@H]([C@H](C/C=C/c1nc2ccccc2o1)c1ccc2c(c1)OCO2)N(Cc1ccc2ccccc2c1)C(=O)[C@H]1OC(C(=O)O)(C(=O)O)O[C@H]1C(=O)O`, the IC50 in experiment [1] amounted to 0.0039 µM; with NIH3T3 [3], 10 µM. `CC(C(C/C=C/c1nc2ccccc2o1)c1ccc2c(c1)OCO2)N(Cc1ccc2ccccc2c1)C(=O)CC(CC(=O)O)C(=O)O` (centres undefined): 0.023 µM corresponded to half-maximal inhibition in experiment [1] (IC50). Regarding `CC(C(C/C=C/c1nc2ccccc2o1)c1ccc2c(c1)OCO2)N(Cc1ccc2ccccc2c1)C(=O)C1OC(C(=O)O)(C(=O)O)O[C@H]1C(=O)O` (single isomer, unassigned), the IC50 in experiment [1] amounted to 0.008 µM; with NIH3T3 (Mus musculus), 17 µM.

For the compound `C[C@@H]([C@H](C/C=C/c1nc2ccccc2o1)c1ccc2c(c1)OCO2)N(Cc1ccc2ccccc2c1)C(=O)[C@@H]1OC(C(=O)O)(C(=O)O)O[C@@H]1C(=O)O`, the concentration for half-maximal inhibition (IC50) in experiment [4] was determined as 0.045 µM; in experiment [5], 0.0056 µM; in experiment [1], 0.005 µM; in experiment [6], 0.0072 µM; in the experiment on NIH3T3 [3], 4.3 µM. On to `C[C@H]([C@@H](C/C=C/c1nc2ccccc2o1)c1ccc2c(c1)OCO2)N(Cc1ccc2ccccc2c1)C(=O)[C@@H]1OC(C(=O)O)(C(=O)O)O[C@@H]1C(=O)O`, for which the half-inhibitory concentration (IC50) in experiment [1] came out at 0.006 µM; in the experiment with NIH3T3 [3], 8.8 µM.
